Data published in ChEMBL document CHEMBL3272249, “Esters of N-tert-butylarterenol. Long-acting new bronchodilators with reduced cardiac effects” (J Med Chem, 1976).

Key:
Canis familiaris [1] = test: Bronchodilator activity in dog assessed as time of inhibition of carbachol or histamine-induced bronchoconstriction at 4 to 8 mg/kg, iv relative to control; assay type: functional, Canis lupus familiaris; conditions: dose mg/kg 4-8
Summary of the method: (§1)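 Dog airway model: anesthetized, cannulated via a nonbreathing valve, with airway pressure changes recorded after iv carbachol (2–4 μg/kg) or histamine diphosphate (20–50 μg/kg) challenge, each agonist in different animals. Compounds were given iv, intraduodenally or intratracheally from fresh aqueous stocks diluted in saline. Duration (h) of inhibition of induced bronchoconstriction was followed, and the two agonist datasets were pooled.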

Canis familiaris [2] = test: Bronchodilator activity in dog assessed as degree of inhibition of carbachol or histamine-induced bronchoconstriction at 200 to 400 mg/kg, id relative to control; assay type: functional, Canis lupus familiaris; conditions: dose mg/kg 200-400; route intraduodenal
Summary of the method: (§2)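 Anesthetized dogs, trachea cannulated with a nonbreathing valve. Bronchoconstriction induced by iv carbachol (2–4 μg/kg) or histamine diphosphate (20–50 μg/kg) in separate animals, and airway pressure recorded by transducer. Drug stocks were made fresh in distilled water, diluted in saline and kept on ice. Read-out was percent inhibition of control constriction, averaged over at least three dogs per dose at the higher dose. Carbachol and histamine data were combined.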

Canis familiaris [3] = test: Bronchodilator activity in dog assessed as time of inhibition of carbachol or histamine-induced bronchoconstriction at 380 mg/kg, it relative to control; assay type: functional, Canis lupus familiaris; conditions: route endotracheal; summary of the method: as §1
Canis familiaris [4] = test: Cardiotoxicity in spontaneously respiring dog assessed as time of increase in heart rate at 4 to 8 mg/kg, iv relative to control; assay type: toxicity, organism-based, Canis lupus familiaris; design: dose 4-8 mg/kg, route intravenous; conditions: in vivo
Summary of the method: (§3)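 Anesthetized, spontaneously respiring dogs. Heart rate was taken from a lead II EKG, and blood pressure from the right femoral artery by transducer. The increase in heart rate (beats/min) was scored on a graded scale with more than 4 dogs per dose, and its duration was recorded. Drugs were dissolved fresh in distilled water, diluted in physiological saline and kept on ice.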

Canis familiaris [5] = test: Bronchodilator activity in dog assessed as time of inhibition of carbachol or histamine-induced bronchoconstriction at 200 to 400 mg/kg, id relative to control; assay type: functional, Canis lupus familiaris; conditions: dose mg/kg 200-400; route intraduodenal; summary of the method: as §1
Canis familiaris [6] = test: Bronchodilator activity in dog assessed as degree of inhibition of carbachol or histamine-induced bronchoconstriction at 380 mg/kg, it relative to control; assay type: functional; conditions: Canis lupus familiaris, route endotracheal; summary of the method: as §2
Canis familiaris [7] = test: Bronchodilator activity in dog assessed as degree of inhibition of carbachol or histamine-induced bronchoconstriction at 4 to 8 mg/kg, iv relative to control; assay type: functional, Canis lupus familiaris; conditions: dose mg/kg 4-8; summary of the method: as §2
Canis familiaris [8] = test: Cardiotoxicity in spontaneously respiring dog assessed as degree of increase in heart rate at 4 to 8 mg/kg, iv relative to control; assay type: toxicity, organism-based, Canis lupus familiaris; design: dose 4-8 mg/kg, route intravenous; conditions: in vivo; summary of the method: as §3
Canis familiaris [9] = test: Bronchodilator activity in dog assessed as degree of inhibition of carbachol or histamine-induced bronchoconstriction at 25 to 100 mg/kg, iv relative to control; assay type: functional, Canis lupus familiaris; conditions: dose mg/kg 25-100; summary of the method: as §2
Canis familiaris [10] = test: Bronchodilator activity in dog assessed as time of inhibition of carbachol or histamine-induced bronchoconstriction at 25 to 100 mg/kg, iv relative to control; assay type: functional, Canis lupus familiaris; conditions: dose mg/kg 25-100; summary of the method: as §1
Canis familiaris [11] = test: Cardiotoxicity in spontaneously respiring dog assessed as time of increase in heart rate at 5 to 20 mg/kg, iv relative to control; assay type: toxicity, organism-based, Canis lupus familiaris; design: dose 5-20 mg/kg, route intravenous; conditions: in vivo
Summary of the method: (§4)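 Anesthetized, spontaneously respiring dogs. Heart rate monitored by lead II EKG; blood pressure from right femoral artery by pressure transducer. Rise in heart rate (beats/min) scored ±=5-15, +=20-40, ++=40-60, +++=>60, n>4/dose; duration of the rise in h. Drug stocks freshly made in distilled water, diluted in physiological saline, kept on ice.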

Canis familiaris [12] = test: Cardiotoxicity in spontaneously respiring dog assessed as degree of increase in heart rate at 5 to 20 mg/kg, iv relative to control; assay type: toxicity, organism-based, Canis lupus familiaris; design: dose 5-20 mg/kg, route intravenous; conditions: in vivo; summary of the method: as §4
Canis familiaris [13] = test: Bronchodilator activity in dog assessed as degree of inhibition of carbachol or histamine-induced bronchoconstriction at 5 to 20 mg/kg, iv relative to control; assay type: functional, Canis lupus familiaris; conditions: dose mg/kg 5-20
Summary of the method: (§5)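 Dog with airway cannulated through a nonbreathing valve. Bronchoconstriction induced by iv carbachol (2–4 µg/kg) or histamine diphosphate (20–50 µg/kg); airway pressure recorded by pressure transducer. Each compound tested against both agonists in different animals, and results were combined and averaged. Bronchodilation = % inhibition of control constriction; degree scored as +, ++, +++ (20-45, 45-70, >70%) from higher dose, ≥3 dogs/dose; duration in h.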

Canis familiaris [14] = test: Bronchodilator activity in dog assessed as time of inhibition of carbachol or histamine-induced bronchoconstriction at 5 to 20 mg/kg, iv relative to control; assay type: functional, Canis lupus familiaris; conditions: dose mg/kg 5-20; summary of the method: as §5
Canis familiaris [15] = test: Bronchodilator activity in dog assessed as time of inhibition of carbachol or histamine-induced bronchoconstriction at 5 to 10 mg/kg, iv relative to control; assay type: functional, Canis lupus familiaris; conditions: dose mg/kg 5-10
Summary of the method: (§6)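 Anesthetized dogs with an airway cannula and a nonbreathing valve. Bronchoconstriction was induced by iv carbachol (2–4 μg/kg) or histamine diphosphate (20–50 μg/kg) and read as change in airway pressure by transducer. Each compound was tested against both agonists in different dogs, and the results were combined and averaged. Effect is % inhibition of control constriction, with at least three dogs per dose. Drugs were dissolved fresh in distilled water, diluted in saline and kept on ice.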

Canis familiaris [16] = test: Bronchodilator activity in dog assessed as degree of inhibition of carbachol or histamine-induced bronchoconstriction at 5 to 10 mg/kg, iv relative to control; assay type: functional, Canis lupus familiaris; conditions: dose mg/kg 5-10; summary of the method: as §2
Canis familiaris [17] = test: Cardiotoxicity in spontaneously respiring dog assessed as degree of increase in heart rate at 400 to 800 mg/kg, it relative to control; assay type: toxicity, organism-based, Canis lupus familiaris; design: dose 400-800 mg/kg, route endotracheal; conditions: in vivo, inhaled_or_intranasal; summary of the method: as §3
Canis familiaris [18] = test: Cardiotoxicity in spontaneously respiring dog assessed as time of increase in heart rate at 400 to 800 mg/kg, it relative to control; assay type: toxicity, organism-based, Canis lupus familiaris; design: dose 400-800 mg/kg, route endotracheal; conditions: in vivo, inhaled_or_intranasal; summary of the method: as §3
Canis familiaris [19] = test: Bronchodilator activity in dog assessed as time of inhibition of carbachol or histamine-induced bronchoconstriction at 400 to 800 mg/kg, it relative to control; assay type: functional, Canis lupus familiaris; conditions: dose mg/kg 400-800; route endotracheal; summary of the method: as §1
Canis familiaris [20] = test: Bronchodilator activity in dog assessed as degree of inhibition of carbachol or histamine-induced bronchoconstriction at 400 to 800 mg/kg, it relative to control; assay type: functional, Canis lupus familiaris; conditions: dose mg/kg 400-800; route endotracheal; summary of the method: as §2
Canis familiaris [21] = test: Bronchodilator activity in dog assessed as time of inhibition of carbachol or histamine-induced bronchoconstriction at 5 mg/kg, iv relative to control; assay type: functional, Canis lupus familiaris; summary of the method: as §6
Canis familiaris [22] = test: Bronchodilator activity in dog assessed as degree of inhibition of carbachol or histamine-induced bronchoconstriction at 5 mg/kg, iv relative to control; assay type: functional; conditions: Canis lupus familiaris; summary of the method: as §2
Canis familiaris [23] = test: Bronchodilator activity in dog assessed as degree of inhibition of carbachol or histamine-induced bronchoconstriction at 25 to 50 mg/kg, iv relative to control; assay type: functional, Canis lupus familiaris; conditions: dose mg/kg 25-50; summary of the method: as §2
Canis familiaris [24] = test: Bronchodilator activity in dog assessed as time of inhibition of carbachol or histamine-induced bronchoconstriction at 520 to 1040 mg/kg, it relative to control; assay type: functional, Canis lupus familiaris; conditions: dose mg/kg 520-1040; route endotracheal; summary of the method: as §6
Canis familiaris [25] = test: Bronchodilator activity in dog assessed as time of inhibition of carbachol or histamine-induced bronchoconstriction at 25 to 50 mg/kg, iv relative to control; assay type: functional, Canis lupus familiaris; conditions: dose mg/kg 25-50; summary of the method: as §1
Canis familiaris [26] = test: Bronchodilator activity in dog assessed as degree of inhibition of carbachol or histamine-induced bronchoconstriction at 520 to 1040 mg/kg, it relative to control; assay type: functional, Canis lupus familiaris; conditions: dose mg/kg 520-1040; route endotracheal; summary of the method: as §2

In the case of CCCC(=O)Oc1ccc([C@@H](O)CNC(C)(C)C)cc1OC(=O)CCC.Cl, the Time (Canis familiaris [1]) is reported as under 2 h, the “inhibition (INH)” value (Canis familiaris [2]) is reported as over 70% and the Time (Canis familiaris [3]) is reported as under 2 h. It also gave a Time (Canis familiaris [4]) of under 1 h, a Time (Canis familiaris [5]) of over 3 h and an inhibition in vivo at 380 mg/kg (Canis familiaris [6]) of over 70%. The “inhibition (INH)” value (Canis familiaris [7]) was over 70% and the Activity (Canis familiaris [8]) was 20 beats/min.
With COc1ccc(CC(=O)Oc2ccc([C@@H](O)CNC(C)(C)C)cc2OC(=O)Cc2ccc(OC)cc2)cc1.Cl the “inhibition (INH)” value (Canis familiaris [9]) was over 70% and the Time (Canis familiaris [10]) was 2 h.
For CC(C)CC(=O)Oc1ccc([C@@H](O)CNC(C)(C)C)cc1O.CS(=O)(=O)O, the Time (Canis familiaris [11]) was under 1 h, the Activity (Canis familiaris [12]) was 40% and the “inhibition (INH)” value (Canis familiaris [13]) was 45%. The Time (Canis familiaris [14]) was under 2 h.
With CCCC(C)(C)C(=O)Oc1ccc([C@@H](O)CNC(C)(C)C)cc1OC(=O)C(C)(C)CCC.CS(=O)(=O)O the Time (Canis familiaris [15]) was under 1 h and the “inhibition (INH)” value (Canis familiaris [16]) was 45%.
COc1ccc(C(=O)Oc2ccc([C@@H](O)CNC(C)(C)C)cc2O)cc1.Cl gave an Activity (Canis familiaris [17]) of 20%, a Time (Canis familiaris [18]) of under 0.5 h and a Time (Canis familiaris [19]) of under 2 h. For the same compound, the “inhibition (INH)” value (Canis familiaris [20]) was 45%.
With CC(C)C(=O)Oc1ccc([C@@H](O)CNC(C)(C)C)cc1OC(=O)C(C)C.Cl the Time (Canis familiaris [21]) was under 0.5 h and the inhibition in vivo at 5 mg/kg (Canis familiaris [22]) was 20%.
In the case of CS(=O)(=O)O.Cc1ccc(C(=O)Oc2ccc([C@@H](O)CNC(C)(C)C)cc2OC(=O)c2ccccc2)cc1, the “inhibition (INH)” value (Canis familiaris [23]) is reported as over 70%, the Time (Canis familiaris [24]) is reported as 2 h and the Time (Canis familiaris [25]) is reported as 2 h. For the same compound, the “inhibition (INH)” value (Canis familiaris [26]) was 45%.
